How the values were obtained:
[1] = Aqueous solubility in fasted state simulated intestinal fluid at pH 6.5 by LC/UV analysis; type: physicochemical
[2] = Toxicity in po dosed PXB mouse assessed as induction of metabolism administered bid every 12 hrs for 7 days; type: organism-based; conditions: in vivo
Method in brief: (§1)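 Repeat-dose tolerability study in uninfected PXB mice, run before HCV infection. The test agent was given orally as a phosphate prodrug at 10 and 30 mg/kg b.i.d. for 7 days. Plasma exposure of the parent drug was followed over the course, and liver tissue was taken 12 h after dosing on day 7.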

Hepatitis C virus [3] = assay: Antiviral activity against wild-type Hepatitis C virus genotype 1a infected in po dosed PXB mouse assessed as log reduction in viral mRNA titer administered bid every 12 hrs for 7 days measured on day 7 relative to control; type: functional, organism-based; conditions: Hepacivirus hominis; subtype 1a
Method in brief: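 PXB mice were infected with HCV genotype 1a wild-type virus and treated 5−8 weeks later (n = 4/group). Oral dosing b.i.d. for 7 days: prodrug at 10 or 30 mg/kg, or positive control at 100 mg/kg. Serum HCV RNA titers (viral load) were followed over the course of dosing.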

Hepatitis C virus [4] = assay: Antiviral activity against wild-type Hepatitis C virus genotype 1a infected in PXB mouse assessed as log reduction in viral mRNA titer at 10 to 30 mg/kg, po bid every 12 hrs for 7 days measured on day 4 relative to control; type: functional, Hepacivirus hominis, subtype 1a; conditions: dose mg/kg 10-30
Method in brief: (§2)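 PXB mice infected with wild-type HCV genotype 1a virus were dosed orally b.i.d. 5−8 weeks after infection with the phosphate prodrug of the lead (10 or 30 mg/kg) for 7 days, n = 4/group. A non-nucleoside NS5B inhibitor at 100 mg/kg b.i.d. served as positive control. Read-out was HCV viral RNA titer (viral load) over the course of treatment.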

Mus musculus [5] = assay: AUC (0 to 12 hrs) in PXB mouse assessed as 4-(3-chloro-6-cyclopropyl-8-(trifluoromethyl)imidazo[1,2-a]pyridine-2-carbonyl)-1-((trans)-4-hydroxycyclohexyl)piperazin-2-one level at 10 mg/kg, po; type: ADME, organism-based, Plasma; parameters: time < 12 hr, dose 10 mg/kg, route oral; conditions: in vivo
Method in brief: (§3)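 Single oral dose of the phosphate prodrug at 10 or 30 mg/kg to uninfected PXB mice (n = 3/group). Plasma levels of the parent drug were followed over 12 h, and AUC0−12h was calculated for the parent.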

Hepatitis C virus [6] = assay: Antiviral activity against wild-type Hepatitis C virus genotype 1a infected in PXB mouse assessed as log reduction in viral mRNA titer at 10 to 30 mg/kg, po bid every 12 hrs for 7 days measured after 12 hrs relative to control; type: functional, Hepacivirus hominis, subtype 1a; conditions: dose mg/kg 10-30; method in brief: as §2
[7] = Toxicity in po dosed PXB mouse assessed as compound accumulation administered bid every 12 hrs for 7 days; type: organism-based; conditions: in vivo; method in brief: as §1
Mus musculus [8] = assay: AUC (0 to 12 hrs) in PXB mouse assessed as 4-(3-chloro-6-cyclopropyl-8-(trifluoromethyl)imidazo[1,2-a]pyridine-2-carbonyl)-1-((trans)-4-hydroxycyclohexyl)piperazin-2-one level at 30 mg/kg, po; type: ADME, organism-based, Plasma; parameters: time < 12 hr, dose 30 mg/kg, route oral; conditions: in vivo; method in brief: as §3
Liver = assay: Drug uptake in PXB mouse liver assessed as 4-(3-chloro-6-cyclopropyl-8-(trifluoromethyl)imidazo[1,2-a]pyridine-2-carbonyl)-1-((trans)-4-hydroxycyclohexyl)piperazin-2-one level at 10 to 30 mg/kg, po bid every 12 hrs for 7 days measured 12 hrs post last dose; type: ADME, organism-based; parameters: dose 10-30 mg/kg, route oral; conditions: in vivo
Method in brief: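 Uninfected PXB mice were given the prodrug orally at 10 or 30 mg/kg b.i.d. for 7 days. Liver tissue was taken 12 h after the day-7 dose and the level of parent drug in liver was measured relative to plasma.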

Rattus norvegicus = assay: Prodrug conversion in CD rat assessed as 4-(3-chloro-6-cyclopropyl-8-(trifluoromethyl)imidazo[1,2-a]pyridine-2-carbonyl)-1-((trans)-4-hydroxycyclohexyl)piperazin-2-one level at 300 mg/kg, po; type: ADME, organism-based; parameters: dose 300 mg/kg, route oral; conditions: in vivo
Method in brief: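 CD rats were given a single oral dose of 300 mg/kg of parent suspension or of prodrug. Plasma was assayed for the parent drug and for uncleaved prodrug.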

With `O=C(c1nc2c(C(F)(F)F)cc(C3CC3)cn2c1Cl)N1CCN([C@H]2CC[C@H](OP(=O)(O)O)CC2)C(=O)C1` the solubility [1] was over 1000 µg/mL, the MTD at 7 days [2] was 30 mg/kg and the Activity (Hepatitis C virus [3]) was “Dose-dependent effect”. For the same molecule, the FC (Hepatitis C virus [4]) was 4, the AUC (Mus musculus [5]) was 15000 ng·h/mL and the FC (Hepatitis C virus [6]) was 1. The MTD at 7 days [7] was 10 mg/kg, the AUC (Mus musculus [8]) was 66000 ng·h/mL and the Drug uptake (Liver) was “Active”. For the same molecule, the Stability (Rattus norvegicus) was “Unstable”.

From ChEMBL document CHEMBL3124867, “Hepatitis C replication inhibitors that target the viral NS4B protein” (J Med Chem, 2014)
